Measurements taken from ChEMBL document CHEMBL1125062, “Structure-activity relationships for the carboxy-terminus truncated analogues of angiotension II, a new class of angiotensin II antagonists” (J Med Chem, 1990).
Where a SMILES comes first, the peptide text is derived from it. [ ]: non-standard residue; d: D form. Sar = CNCC(=O)O

What was measured:
Rattus norvegicus [1] = experiment: Variation in mean arterial pressure after 20 min of antagonist infusion at a dose of 10 ug/kg
Rattus norvegicus [2] = experiment: Variation of MAP induced bolus injection of 100 ug/kg of compound during infusion in rat reported as % of control (100) at a dose of 10 ug/kg; assay type: functional
Procedure, shortened: (§1)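 Same ganglion-blocked, Inactin-anaesthetized rat preparation, with MAP recorded via femoral artery catheter. Antagonist was infused iv for 20 min at 10, 30, 60 or 100 µg/kg per min before AII 30 ng/kg iv bolus challenge. After infusion stopped, AII was repeated at 5-10-min intervals for 1 h. The pressor response was expressed as % of control at 5-60 min, mean ± SEM, n = 2-6.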

Rattus norvegicus [3] = experiment: Variation in mean arterial pressure after 40 min of antagonist infusion at a dose of 30 ug/kg
Rattus norvegicus [4] = experiment: Variation in mean arterial pressure after 60 min of antagonist infusion at a dose of 10 ug/kg
Rattus norvegicus [5] = experiment: Variation of MAP induced bolus injection of 30 ng/kg of compound during infusion in rat reported as % of control (100) at a dose of 30 ug/kg; assay type: functional; details: in the assay text read “10 ug/kg” for “30 ug/kg”
Procedure, shortened: as §1

Rattus norvegicus [6] = experiment: Variation in mean arterial pressure after 10 min of antagonist infusion at a dose of 10 ug/kg
Rattus norvegicus [7] = experiment: Variation in mean arterial pressure after 5 min of antagonist infusion at a dose of 10 ug/kg
Rattus norvegicus [8] = experiment: In vivo activity to antagonize the effect of bolus injection of compound at 30 ug/kg in rat; assay type: functional; details: in the assay text read “angiotensin II at 30 ng/kg” for “compound at 30 ug/kg”
Procedure, shortened: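 Male Sprague-Dawley rats (240-400 g) under Inactin (100 mg/kg ip), ganglion-blocked with mecamylamine 3 mg/kg iv and atropine ip. AII 30 ng/kg iv bolus was given four times at 10-min intervals as baseline. Peptide was infused iv for 20 min, then AII was rechallenged. Endpoint was the smallest infusion dose (µg/kg per min) fully blocking the bolus, with time to ~50% recovery after infusion stopped.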

Rattus norvegicus [9] = experiment: Variation in mean arterial pressure after 40 min of antagonist infusion at a dose of 10 ug/kg
Rattus norvegicus [10] = experiment: In vivo activity to antagonize the effect of bolus injection of angiotensin II at 30 ng/kg in rat
Oryctolagus cuniculus = species: Oryctolagus cuniculus; experiment: In vitro myotropic property on the isolated rabbit aorta, expressed as pA2; assay type: functional; details: read-out: pA2 (converted)
Procedure, shortened: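 Aortic rings from male New Zealand white rabbits (2-2.5 kg) equilibrated 1 h, then set at ~1 g passive tension. Paired rings were used: one received cumulative AII, the other AII with the peptide added 5 min before. AII was given at 30-min intervals with Krebs washes. Responses were taken as % of control maximal contraction, and pA2 was derived by Schild analysis.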

Rattus norvegicus [11] = experiment: Drinking water response evaluated in conscious rat at a dose of 500 pmol icv; assay type: functional
Procedure, shortened: (§2)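 Conscious Sprague–Dawley rats given AII 100 pmol icv to induce water drinking. Test peptide was given icv at 500 or 2500 pmol, and the drinking response was recorded.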

Rattus norvegicus [12] = experiment: Percentage of pressor response to antagonize the effect of bolus injection of compound at a dose of 30 ug/kg/min in rat; assay type: functional
Rattus norvegicus [13] = species: Rattus norvegicus; experiment: In vitro myotropic property in rat stomach, expressed as pA2; assay type: functional; details: read-out: pA2 (converted)
Rattus norvegicus [14] = experiment: Variation in mean arterial pressure after 5 min of antagonist infusion at a dose of 10 ug/kg; remark: listed apart in the source
Rattus norvegicus [15] = experiment: Variation in mean arterial pressure after 60 min of antagonist infusion at a dose of 10 ug/kg; remark: listed apart in the source
Rattus norvegicus [16] = experiment: Variation in mean arterial pressure after 10 min of antagonist infusion at a dose of 10 ug/kg; remark: listed apart in the source
Rattus norvegicus [17] = experiment: Percentage of pressor response to antagonize the effect of bolus injection of compound at a dose of 30 ug/kg per min in rat; assay type: functional
Rattus norvegicus [18] = experiment: Variation in mean arterial pressure after 20 min of antagonist infusion at a dose of 10 ug/kg; remark: listed apart in the source
Rattus norvegicus [19] = experiment: Variation in mean arterial pressure after 40 min of antagonist infusion at a dose of 10 ug/kg; remark: listed apart in the source
Rattus norvegicus [20] = experiment: In vivo activity to antagonize the effect of bolus injection of angiotensin II at 30 ng/kg in rat; remark: listed apart in the source
Rattus norvegicus [21] = species: Rattus norvegicus; experiment: In vitro myotropic property in rat isolated uterus, expressed as pA2; assay type: functional; details: read-out: pA2 (converted)
Rattus norvegicus [22] = experiment: Variation of MAP induced bolus injection of 60 ug/kg of compound during infusion in rat reported as % of control (100) at a dose of 10 ug/kg; assay type: functional
Procedure, shortened: as §1

Rattus norvegicus [23] = experiment: Drinking water response evaluated in conscious rat at a dose of 2500 pmol icv; assay type: functional
Procedure, shortened: as §2

Compound: CNCC(=O)N[C@@H](CCCN=C(N)N)C(=O)N[C@H](C(=O)N[C@@H](Cc1ccc(O)cc1)C(=O)N[C@H](C(=O)N[C@@H](Cc1c[nH]cn1)C(=O)N1CCC[C@H]1C(=O)N[C@@H](C)C(=O)O)C(C)C)C(C)C [listing 1 of 2 here]
- Pressor response, % of control (Rattus norvegicus [1]): 78%
- Control (Rattus norvegicus [2]; in the assay text read “30 ng/kg of angiotensin II” for “100 ug/kg of compound”): 0%
- Pressor response, % of control (Rattus norvegicus [3]): 96%
- MAP (Rattus norvegicus [4]): 94%
- Control (Rattus norvegicus [5]): 0%
- Pressor response, % of control (Rattus norvegicus [6]): 50%
- MAP (Rattus norvegicus [7]): 29%
- Antagonist activity (Rattus norvegicus [8]): 10 µg/min/kg
- Pressor response, % of control (Rattus norvegicus [9]): 96%

Compound: CC[C@H](C)[C@H](NC(=O)[C@H](Cc1ccc(O)cc1)NC(=O)[C@@H](NC(=O)[C@H](CCCN=C(N)N)NC(=O)[C@@H](N)CC(=O)O)C(C)C)C(=O)N[C@@H](Cc1c[nH]cn1)C(=O)N1CCC[C@@H]1C(=O)O
- Antagonist activity (Rattus norvegicus [10]): >300 µg/min/kg
- Kb (Oryctolagus cuniculus): > 1000 nM
- Water intake (Rattus norvegicus [11]): 6.1 ml 20min-1

Compound: CC[C@H](C)[C@H](NC(=O)[C@H](Cc1ccc(O)cc1)NC(=O)[C@@H](NC(=O)[C@H](CCCN=C(N)N)NC(=O)CNC)C(C)C)C(=O)N[C@@H](Cc1c[nH]cn1)C(=O)N(C)CC(N)=O (H-[Sar]RVYIH[Sar]-NH2)
- Kb (Oryctolagus cuniculus): > 1000 nM

Compound: CC[C@H](C)[C@H](NC(=O)[C@H](Cc1ccc(OC)cc1)NC(=O)[C@@H](NC(=O)[C@H](CCCN=C(N)N)NC(=O)CNC)C(C)C)C(=O)N[C@@H](Cc1c[nH]cn1)C(=O)N1CCC[C@H]1C(N)=O [listing 1 of 2 here]
- Agonist activity (Rattus norvegicus [12]): 65%
- Pressor response, % of control (Rattus norvegicus [1]): 89%
- Control (Rattus norvegicus [2]): 19%
- MAP (Rattus norvegicus [4]): 100%
- Pressor response, % of control (Rattus norvegicus [6]): 86%
- MAP (Rattus norvegicus [7]): 70%
- Antagonist activity (Rattus norvegicus [8]): >100 µg/min/kg
- Pressor response, % of control (Rattus norvegicus [9]): 91%

Compound: CC[C@H](C)[C@H](NC(=O)[C@H](Cc1ccc(O)cc1)NC(=O)[C@@H](NC(=O)[C@H](CCCN=C(N)N)NC(=O)[C@@H](N)CC(=O)O)C(C)C)C(=O)N[C@@H](Cc1c[nH]cn1)C(=O)N(C)CC(N)=O (H-DRVYIH[Sar]-NH2)
- Kb (Oryctolagus cuniculus): > 1000 nM

Compound: CC[C@H](C)[C@H](NC(=O)[C@H](Cc1ccc(O)cc1)NC(=O)[C@@H](NC(=O)[C@H](CCCN=C(N)N)NC(=O)CNC)C(C)C)C(=O)N[C@@H](Cc1c[nH]cn1)C(=O)N1CCC[C@H]1C(N)=O [listing 1 of 2 here]
- Kb (Oryctolagus cuniculus): 25.1 nM

Compound: CC[C@H](C)[C@H](NC(=O)[C@H](Cc1ccc(O)cc1)NC(=O)[C@@H](NC(=O)[C@H](CCCN=C(N)N)NC(=O)CNC)C(C)C)C(=O)N[C@@H](Cc1c[nH]cn1)C(=O)N(C)C (H-[Sar]RVYIH-NMe2) [listing 1 of 2 here]
- Kb (Oryctolagus cuniculus): 89.1 nM

Compound: H-DRVYIH-NH2
- Kb (Oryctolagus cuniculus): > 1000 nM

Compound: CC[C@H](C)[C@H](NC(=O)[C@H](Cc1ccc(O)cc1)NC(=O)[C@@H](NC(=O)[C@H](CCCN=C(N)N)NC(=O)CNC)C(C)C)C(=O)N[C@@H](Cc1c[nH]cn1)C(N)=O (H-[Sar]RVYIH-NH2)
- Kb (Oryctolagus cuniculus): > 1000 nM

Compound: CC[C@H](C)[C@H](NC(=O)[C@H](Cc1ccc(O)cc1)NC(=O)[C@@H](NC(=O)[C@H](CCCN=C(N)N)NC(=O)CNC)C(C)C)C(=O)N[C@@H](Cc1c[nH]cn1)C(=O)NCC(N)=O (H-[Sar]RVYIHG-NH2)
- Kb (Oryctolagus cuniculus): > 1000 nM

Compound: CNCC(=O)N[C@@H](CCCN=C(N)N)C(=O)N[C@H](C(=O)N[C@@H](Cc1ccc(O)cc1)C(=O)N[C@H](C(=O)N[C@@H](Cc1c[nH]cn1)C(=O)N1CCC[C@H]1C(=O)N[C@@H](C)C(=O)O)C(C)C)C(C)C [listing 2 of 2 here]
- Kb (Rattus norvegicus [13]): 5.01 nM

Compound: CC[C@H](C)[C@H](NC(=O)[C@H](Cc1ccc(OC)cc1)NC(=O)[C@@H](NC(=O)[C@H](CCCN=C(N)N)NC(=O)CNC)C(C)C)C(=O)N[C@@H](Cc1c[nH]cn1)C(=O)N1CCC[C@H]1C(N)=O [listing 2 of 2 here]
- Kb (Oryctolagus cuniculus): 20 nM

Compound: CC[C@H](C)[C@H](NC(=O)[C@H](Cc1ccc(O)cc1)NC(=O)[C@@H](NC(=O)[C@H](CCCN=C(N)N)NC(=O)CNC)C(C)C)C(=O)N[C@@H](Cc1c[nH]cn1)C(=O)N(C)C (H-[Sar]RVYIH-NMe2) [listing 2 of 2 here]
- Control (Rattus norvegicus [2]): 5%
- Pressor response, % of control (Rattus norvegicus [14]): 10%
- MAP (Rattus norvegicus [15]): 82%
- Pressor response, % of control (Rattus norvegicus [16]): 13%
- Agonist activity (Rattus norvegicus [17]): 50%
- Pressor response, % of control (Rattus norvegicus [18]): 28%
- Pressor response, % of control (Rattus norvegicus [19]): 67%
- Antagonist activity (Rattus norvegicus [8]): 100 µg/min/kg

Compound: CC[C@H](C)[C@H](NC(=O)[C@H](Cc1ccc(O)cc1)NC(=O)[C@@H](NC(=O)[C@H](CCCN=C(N)N)NC(=O)CNC)C(C)C)C(=O)N[C@@H](Cc1c[nH]cn1)C(=O)N1CCC[C@H]1C(=O)O [listing 1 of 2 here]
- Kb (Oryctolagus cuniculus): 31.6 nM

Compound: CC[C@H](C)[C@H](NC(=O)[C@H](Cc1ccc(O)cc1)NC(=O)[C@@H](NC(=O)[C@H](CCCN=C(N)N)NC(=O)CNC)C(C)C)C(=O)N[C@@H](Cc1c[nH]cn1)C(=O)N1CCC[C@H]1C(=O)O [listing 2 of 2 here]
- Control (Rattus norvegicus [2]): 9%
- Pressor response, % of control (Rattus norvegicus [6]): 36%
- Agonist activity (Rattus norvegicus [17]): 45%
- Antagonist activity (Rattus norvegicus [8]): >100 µg/min/kg

Compound: CC[C@H](C)[C@H](NC(=O)[C@H](Cc1ccc(OC)cc1)NC(=O)[C@@H](NC(=O)[C@H](CCCN=C(N)N)NC(=O)CNC)C(C)C)C(=O)N[C@@H](Cc1c[nH]cn1)C(=O)N1CCC[C@H]1C(=O)N[C@@H](Cc1ccccc1)C(=O)O
- Antagonist activity (Rattus norvegicus [20]): 30 µg/min/kg
- Kb (Rattus norvegicus [21]): 25.1 nM
- Agonist activity (Rattus norvegicus [17]): 60%
- Water intake (Rattus norvegicus [11]): 3.1 ml 20min-1

Compound: CC[C@H](C)[C@H](NC(=O)[C@H](Cc1ccc(O)cc1)NC(=O)[C@@H](NC(=O)[C@H](CCCN=C(N)N)NC(=O)CNC)C(C)C)C(=O)N[C@@H](Cc1c[nH]cn1)C(=O)N1CCC[C@H]1C(N)=O [listing 2 of 2 here]
- Agonist activity (Rattus norvegicus [12]): 60%
- Control (Rattus norvegicus [22]): 6%
- Water intake (Rattus norvegicus [23]): 10.8 ml 20min-1
- Antagonist activity (Rattus norvegicus [8]): 60 µg/min/kg
- Water intake (Rattus norvegicus [11]): 10 ml 20min-1
